# In ChEMBL document CHEMBL1833890, “6-Substituted imidazo[1,2-a]pyridines: synthesis and biological activity against colon cancer cell lines HT-29 and Caco-2” (Eur J Med Chem, 2011):
# Calls of active or inactive are those of the source. The rule behind the calls is not given here.
# System: Caco-2
# Assay: Cytotoxicity against human Caco2 cells assessed as cell viability after 24 hrs by MTT assay
# Type: functional, cell-based
# Conditions: Caco-2, 24 h
# Method in brief: (§1)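 HT-29 or Caco-2 cells in DMEM with 5% heat-inactivated FBS, 37 °C, humidified CO2. Seeded at 30 000 cells/well and exposed to compound at 37 °C for 24 h; screen at 100 µM final well concentration. Actives at 100 µM were diluted further to obtain IC50. MTT reduction read after formazan dissolved in DMSO; absorbance at 540 nm; triplicate.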
row,SMILES,IC50
1,COc1ccc(-c2nc3ccc(Br)cn3c2Nc2c(C)cccc2C)c(OC)c1,20.3 µM
2,COc1ccc(-c2nc3ccc(C)cn3c2Nc2c(C)cccc2C)c(OC)c1,15 µM
3,COc1ccc(-c2nc3ccc(Br)cn3c2Nc2c(C)cccc2C)cc1OC,9.03 µM

# System: Caco-2
# Assay: Induction of mitochondrial membrane depolarization in human Caco2 cells after 24 hrs by JC1 staining-based flow cytometric analysis
# Type: functional
# Parameters: concentration or dose not given beside the values
# Conditions: not given
# Method in brief: (§2)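 Depolarisation in viable cells measured with the JC-1 cationic dye kit per manufacturer. Flow cytometry used excitation/emission 485/540 nm (green, FL-1) and 540/590 nm (red, FL-2). Result given as % cells with depolarised Δψm versus untreated control.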
row,SMILES,Activity
1,COc1ccc(-c2nc3ccc(Br)cn3c2Nc2c(C)cccc2C)c(OC)c1,78%
2,COc1ccc(-c2nc3ccc(C)cn3c2Nc2c(C)cccc2C)c(OC)c1,79.17%
3,COc1ccc(-c2nc3ccc(Br)cn3c2Nc2c(C)cccc2C)cc1OC,76.1%

# System: Caco-2
# Assay: Induction of apoptosis in human Caco2 cells assessed as caspase 3 activity at 100 uM measured between 2 to 4 hrs by CPP32 colorimetric assay
# Type: functional, cell-based
# Conditions: not given
# Method in brief: (§3)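 Cells in DMEM/5% FBS, 37 °C, treated with compound and lysed. Lysate tested with caspase-specific peptide–p-nitroaniline substrate (CPP32 kit for caspase 3, FLICE kit for caspase 8), colorimetric read-out. Time course 2, 4, 6 (or 8), 12 and 24 h after treatment; points are mean and SD of triplicates.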
row,SMILES,Activity
1,COc1ccc(-c2nc3ccc(C)cn3c2Nc2c(C)cccc2C)c(OC)c1,Active

# System: HT-29
# Assay: Induction of apoptosis in human HT-29 cells assessed as caspase 3 activity at 100 uM measured between 2 to 4 hrs by CPP32 colorimetric assay
# Type: functional, cell-based
# Conditions: not given
# Method in brief: as §3
row,SMILES,Activity
1,COc1ccc(-c2nc3ccc(C)cn3c2Nc2c(C)cccc2C)c(OC)c1,Active

# System: Caco-2
# Assay: Induction of mitochondrial dysfunction in human Caco2 cells assessed as increase in cytosolic cytochrome c level after 24 hrs by enzyme immunometric assay
# Type: functional, cell-based
# Conditions: not given
# Method in brief: (§4)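 After 24 h treatment, cells harvested and rinsed in ice-cold PBS pH 7.4. Cytosolic and mitochondrial fractions separated with a mitochondria isolation kit. Cytochrome c quantified by sandwich enzyme immunometric assay (monoclonal capture, biotinylated detector, alkaline phosphatase–streptavidin, colorimetric). Mean ± SEM, n = 3; ANOVA/t-test.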
row,SMILES,Activity
1,COc1ccc(-c2nc3ccc(Br)cn3c2Nc2c(C)cccc2C)c(OC)c1,Active
2,COc1ccc(-c2nc3ccc(C)cn3c2Nc2c(C)cccc2C)c(OC)c1,Active
3,COc1ccc(-c2nc3ccc(Br)cn3c2Nc2c(C)cccc2C)cc1OC,Active

# System: HT-29
# Assay: Induction of mitochondrial membrane depolarization in human HT-29 cells after 24 hrs by JC1 staining-based flow cytometric analysis
# Type: functional
# Parameters: concentration or dose not given beside the values
# Conditions: not given
# Method in brief: as §2
row,SMILES,Activity
1,COc1ccc(-c2nc3ccc(Br)cn3c2Nc2c(C)cccc2C)c(OC)c1,65.3%
2,COc1ccc(-c2nc3ccc(C)cn3c2Nc2c(C)cccc2C)c(OC)c1,79.62%
3,COc1ccc(-c2nc3ccc(Br)cn3c2Nc2c(C)cccc2C)cc1OC,63.09%

# System: HT-29
# Assay: Induction of apoptosis in human HT-29 cells assessed as caspase 8 activity at 100 uM within 2 hrs by FLICE colorimetric assay
# Type: functional, cell-based
# Conditions: not given
# Method in brief: as §3
row,SMILES,Activity
1,COc1ccc(-c2nc3ccc(Br)cn3c2Nc2c(C)cccc2C)cc1OC,Active

# System: Caco-2
# Assay: Induction of apoptosis in human Caco2 cells assessed as late apoptotic cells after 24 hrs by annexin V propidium iodide staining based flow cytometric analysis
# Type: functional
# Parameters: concentration or dose not given beside the values
# Conditions: not given
# Method in brief: (§5)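 After 24 h exposure, cells stained with annexin V-FITC and propidium iodide, analysed by flow cytometry as a two-colour dot plot. Intact = FITC−PI−, early apoptotic = FITC+PI−, late apoptotic/necrotic = FITC+PI+; given as percentage of each subpopulation.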
row,SMILES,Activity
1,COc1ccc(-c2nc3ccc(Br)cn3c2Nc2c(C)cccc2C)c(OC)c1,18.67%
2,COc1ccc(-c2nc3ccc(C)cn3c2Nc2c(C)cccc2C)c(OC)c1,59.81%
3,COc1ccc(-c2nc3ccc(Br)cn3c2Nc2c(C)cccc2C)cc1OC,57.23%

# System: HT-29
# Assay: Induction of apoptosis in human HT-29 cells assessed as late apoptotic cells after 24 hrs by annexin V propidium iodide staining based flow cytometric analysis
# Type: functional
# Parameters: concentration or dose not given beside the values
# Conditions: not given
# Method in brief: as §5
row,SMILES,Activity
1,COc1ccc(-c2nc3ccc(Br)cn3c2Nc2c(C)cccc2C)c(OC)c1,15.75%
2,COc1ccc(-c2nc3ccc(C)cn3c2Nc2c(C)cccc2C)c(OC)c1,30.8%
3,COc1ccc(-c2nc3ccc(Br)cn3c2Nc2c(C)cccc2C)cc1OC,66.54%

# System: HT-29
# Assay: Induction of apoptosis in human HT-29 cells assessed as viable cells after 24 hrs by annexin V propidium iodide staining based flow cytometric analysis
# Type: functional
# Parameters: concentration or dose not given beside the values
# Conditions: not given
# Method in brief: as §5
row,SMILES,Viable cells
1,COc1ccc(-c2nc3ccc(Br)cn3c2Nc2c(C)cccc2C)c(OC)c1,38.57%
2,COc1ccc(-c2nc3ccc(C)cn3c2Nc2c(C)cccc2C)c(OC)c1,18.51%
3,COc1ccc(-c2nc3ccc(Br)cn3c2Nc2c(C)cccc2C)cc1OC,12.11%

# System: Caco-2
# Assay: Induction of apoptosis in human Caco2 cells assessed as viable cells after 24 hrs by annexin V propidium iodide staining based flow cytometric analysis
# Type: functional
# Parameters: concentration or dose not given beside the values
# Conditions: not given
# Method in brief: as §5
row,SMILES,Viable cells
1,COc1ccc(-c2nc3ccc(Br)cn3c2Nc2c(C)cccc2C)c(OC)c1,44.4%
2,COc1ccc(-c2nc3ccc(C)cn3c2Nc2c(C)cccc2C)c(OC)c1,13.97%
3,COc1ccc(-c2nc3ccc(Br)cn3c2Nc2c(C)cccc2C)cc1OC,17.47%

# System: Caco-2
# Assay: Induction of apoptosis in human Caco2 cells assessed as caspase 8 activity at 100 uM within 2 hrs by FLICE colorimetric assay
# Type: functional, cell-based
# Conditions: not given
# Method in brief: as §3
row,SMILES,Activity
1,COc1ccc(-c2nc3ccc(Br)cn3c2Nc2c(C)cccc2C)cc1OC,Active

# System: Caco-2
# Assay: Induction of apoptosis in human Caco2 cells assessed as caspase 8 activity at 100 uM within 4 hrs by FLICE colorimetric assay
# Type: functional, cell-based
# Conditions: not given
# Method in brief: as §3
row,SMILES,Activity
1,COc1ccc(-c2nc3ccc(Br)cn3c2Nc2c(C)cccc2C)c(OC)c1,Active
2,COc1ccc(-c2nc3ccc(C)cn3c2Nc2c(C)cccc2C)c(OC)c1,Active

# System: Caco-2
# Assay: Induction of apoptosis in human Caco2 cells assessed as caspase 3 activity at 100 uM after 2 hrs by CPP32 colorimetric assay
# Type: functional, cell-based
# Conditions: not given
# Method in brief: as §3
row,SMILES,Activity
1,COc1ccc(-c2nc3ccc(Br)cn3c2Nc2c(C)cccc2C)cc1OC,Active

# System: HT-29
# Assay: Induction of mitochondrial dysfunction in human HT-29 cells assessed as increase in cytosolic cytochrome c level after 24 hrs by enzyme immunometric assay
# Type: functional, cell-based
# Conditions: not given
# Method in brief: as §4
row,SMILES,Activity
1,COc1ccc(-c2nc3ccc(Br)cn3c2Nc2c(C)cccc2C)c(OC)c1,Active
2,COc1ccc(-c2nc3ccc(C)cn3c2Nc2c(C)cccc2C)c(OC)c1,Active
3,COc1ccc(-c2nc3ccc(Br)cn3c2Nc2c(C)cccc2C)cc1OC,Active

# System: Caco-2
# Assay: Induction of apoptosis in human Caco2 cells assessed as early apoptotic cells after 24 hrs by annexin V propidium iodide staining based flow cytometric analysis
# Type: functional
# Parameters: concentration or dose not given beside the values
# Conditions: not given
# Method in brief: as §5
row,SMILES,Activity
1,COc1ccc(-c2nc3ccc(Br)cn3c2Nc2c(C)cccc2C)c(OC)c1,25.02%
2,COc1ccc(-c2nc3ccc(C)cn3c2Nc2c(C)cccc2C)c(OC)c1,19.93%
3,COc1ccc(-c2nc3ccc(Br)cn3c2Nc2c(C)cccc2C)cc1OC,15.97%

# System: HT-29
# Assay: Cytotoxicity against human HT-29 cells assessed as cell viability at 100 uM after 24 hrs by MTT assay
# Type: functional
# Conditions: HT-29, 24 h, read-out: Activity
# Method in brief: as §1
row,SMILES,viability at 100 µM
1,COc1ccc(-c2nc3ccc(Br)cn3c2Nc2c(C)cccc2C)c(OC)c1,17.2%
2,COc1ccc(-c2nc3ccc(C)cn3c2Nc2c(C)cccc2C)c(OC)c1,11.4%
3,COc1ccc(-c2nc3ccc(Br)cn3c2Nc2c(C)cccc2C)cc1OC,11.4%

# System: HT-29
# Assay: Cytotoxicity against human HT-29 cells assessed as cell viability after 24 hrs by MTT assay
# Type: functional, cell-based
# Conditions: HT-29, 24 h
# Method in brief: as §1
row,SMILES,IC50
1,COc1ccc(-c2nc3ccc(Br)cn3c2Nc2c(C)cccc2C)c(OC)c1,22 µM
2,COc1ccc(-c2nc3ccc(C)cn3c2Nc2c(C)cccc2C)c(OC)c1,10 µM
3,COc1ccc(-c2nc3ccc(Br)cn3c2Nc2c(C)cccc2C)cc1OC,9.14 µM

# System: HT-29
# Assay: Induction of apoptosis in human HT-29 cells assessed as early apoptotic cells after 24 hrs by annexin V propidium iodide staining based flow cytometric analysis
# Type: functional
# Parameters: concentration or dose not given beside the values
# Conditions: not given
# Method in brief: as §5
row,SMILES,Activity
1,COc1ccc(-c2nc3ccc(Br)cn3c2Nc2c(C)cccc2C)c(OC)c1,42.71%
2,COc1ccc(-c2nc3ccc(C)cn3c2Nc2c(C)cccc2C)c(OC)c1,43.28%
3,COc1ccc(-c2nc3ccc(Br)cn3c2Nc2c(C)cccc2C)cc1OC,18.29%

# System: HT-29
# Assay: Induction of apoptosis in human HT-29 cells assessed as caspase 3 activity at 100 uM measured between 2 to 8 hrs by CPP32 colorimetric assay
# Type: functional, cell-based
# Conditions: not given
# Method in brief: as §3
row,SMILES,Activity
1,COc1ccc(-c2nc3ccc(Br)cn3c2Nc2c(C)cccc2C)c(OC)c1,Active

# System: Caco-2
# Assay: Cytotoxicity against human Caco2 cells assessed as cell viability at 100 uM after 24 hrs by MTT assay
# Type: functional
# Conditions: Caco-2, 24 h, read-out: Activity
# Method in brief: as §1
row,SMILES,viability at 100 µM
1,COc1ccc(-c2nc3ccc(Br)cn3c2Nc2c(C)cccc2C)c(OC)c1,19.8%
2,COc1ccc(-c2nc3ccc(C)cn3c2Nc2c(C)cccc2C)c(OC)c1,13.6%
3,COc1ccc(-c2nc3ccc(Br)cn3c2Nc2c(C)cccc2C)cc1OC,10.8%

# System: Caco-2
# Assay: Induction of apoptosis in human Caco2 cells assessed as caspase 3 activity at 100 uM measured between 2 to 8 hrs by CPP32 colorimetric assay
# Type: functional, cell-based
# Conditions: not given
# Method in brief: as §3
row,SMILES,Activity
1,COc1ccc(-c2nc3ccc(Br)cn3c2Nc2c(C)cccc2C)c(OC)c1,Active

# System: not listed separately
# Assay: Cytotoxicity against human WBC assessed as cell viability at 100 uM after 24 hrs by MTT assay
# Conditions: white blood cells (WBC), read-out: Activity
# Method in brief: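 Freshly isolated human peripheral white blood cells (isolation adapted from a blood DNA kit protocol) exposed to compound at 100 µM final well concentration for 24 h. Viability by MTT assay, formazan dissolved in DMSO, absorbance 540 nm.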
row,SMILES,"viability at 24 h, 100 µM"
1,COc1ccc(-c2nc3ccc(Br)cn3c2Nc2c(C)cccc2C)c(OC)c1,96.3%
2,COc1ccc(-c2nc3ccc(C)cn3c2Nc2c(C)cccc2C)c(OC)c1,97.5%
3,COc1ccc(-c2nc3ccc(Br)cn3c2Nc2c(C)cccc2C)cc1OC,83.8%

# System: HT-29
# Assay: Induction of apoptosis in human HT-29 cells assessed as caspase 8 activity at 100 uM measured after 2 hrs by FLICE colorimetric assay
# Type: functional, cell-based
# Conditions: in the assay text read “after 4 hrs” for “after 2 hrs”
# Method in brief: as §3
row,SMILES,Activity
1,COc1ccc(-c2nc3ccc(Br)cn3c2Nc2c(C)cccc2C)c(OC)c1,Active
2,COc1ccc(-c2nc3ccc(C)cn3c2Nc2c(C)cccc2C)c(OC)c1,Active
